This note sets out measurements from ChEMBL document CHEMBL4480390, “Cink4T, a quinazolinone-based dual inhibitor of Cdk4 and tubulin polymerization, identified via ligand-based virtual screening, for efficient anticancer therapy” (Eur J Med Chem, 2019).

The source made the active and inactive calls. The rule behind the calls is not given here.

Assay [1] concerns the target Cyclin-dependent kinase 4/cyclin D1 (Homo sapiens) (UniProt P11802+P24385). Briefly: Inhibition of recombinant human N-terminal GST-tagged CDK4 (S4 to E303 residues)/Cyclin D1 (Q4 to I295 residues) expressed in sf9 cells at 10 uM using RBCTF as substrate measured after 1 hr by ADP-glo luminescence assay relative to control. A general note: ADP-Glo first removes unused ATP, then detects ADP through luciferase.

For assay [2], the target named is CDK9/cyclin T1 (Homo sapiens) (UniProt O60563+P50750). Briefly: Inhibition of N-terminal GST-HIS6 fusion protein tagged human full length CDK9 (M1 to F372 residues)/N-terminal HIS6-fused human Cyclin-T1 (M1 to K726 residues) expressed in Sf9 cells at 10 uM using RBCTF as substrate measured after 1 hr by ADP-glo luminescence assay relative to control. An outline of the steps: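 ADP-Glo kinase assay with 200 ng Cdk-cyclin enzyme, ATP (125 µM in 2.5x mix) and 25 µg substrate (RBCTF or RBER-CHKtide, per Cdk). Buffer: Tris, MgCl2, BSA, DTT, MnCl2 cofactor, DMSO. Reaction 1 h at 21°C; ADP-Glo 40 min, then detection reagent 40 min. Luminescence read. IC50 by 4-parameter fit; three independent experiments.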

In a further assay the test system is MDA-MB-468. Briefly: cells. The settings on record: Homo sapiens, MDA-MB-468, 72 h.
Another assay concerns the target Tubulin (Sus scrofa) (UniProt P02554+P02550). Briefly: Inhibition of porcine tubulin polymerization at 5 uM incubated for 1 min by fluorescence based assay. Format: protein assay. The method in brief: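 Compounds added from 10x stocks in duplicate and warmed at 37°C ≤1 min. Ice-cold tubulin pre-mix then added. Fluorescent reporter read at ex 360/em 460 nm for 60 min. Paclitaxel served as enhancer control, CaCl2 as inhibitor control.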

Another assay deals with CDK2/Cyclin A2 (Homo sapiens, UniProt P24941). Briefly: Inhibition of human full length N-terminal GST-fused CDK2 (M1 to L298 residues)/human full length Cyclin-A2 (M1 to L432 residues) expressed in Sf9 cells using histone H1 as substrate measured after 1 hr by ADP-glo luminescence assay.
For a further assay, the system named is A549. Briefly: cells. As to conditions: Homo sapiens, A549, 72 h.
The subject of another assay is T47D. Briefly: cells. As to conditions: Homo sapiens, 72 h.
The subject of a further assay is Calu-1. Briefly: cells. The settings on record: Homo sapiens, Calu-1, 72 h.

Chain of Tubulin (Sus scrofa) (P02550 whole entry, looked up): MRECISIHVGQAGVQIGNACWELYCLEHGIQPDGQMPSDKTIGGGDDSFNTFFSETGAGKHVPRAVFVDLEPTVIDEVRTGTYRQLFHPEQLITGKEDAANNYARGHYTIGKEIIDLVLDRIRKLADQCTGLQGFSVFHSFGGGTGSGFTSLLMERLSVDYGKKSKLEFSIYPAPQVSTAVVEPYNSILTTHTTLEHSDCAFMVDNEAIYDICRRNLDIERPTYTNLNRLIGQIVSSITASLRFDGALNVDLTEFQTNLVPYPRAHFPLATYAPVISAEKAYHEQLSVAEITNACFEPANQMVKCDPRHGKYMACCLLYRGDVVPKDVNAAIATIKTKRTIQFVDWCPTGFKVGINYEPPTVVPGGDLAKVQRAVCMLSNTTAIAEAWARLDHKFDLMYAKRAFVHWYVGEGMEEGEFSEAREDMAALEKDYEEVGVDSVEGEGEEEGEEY
Chain of Tubulin (Sus scrofa) (P02554 whole entry, looked up): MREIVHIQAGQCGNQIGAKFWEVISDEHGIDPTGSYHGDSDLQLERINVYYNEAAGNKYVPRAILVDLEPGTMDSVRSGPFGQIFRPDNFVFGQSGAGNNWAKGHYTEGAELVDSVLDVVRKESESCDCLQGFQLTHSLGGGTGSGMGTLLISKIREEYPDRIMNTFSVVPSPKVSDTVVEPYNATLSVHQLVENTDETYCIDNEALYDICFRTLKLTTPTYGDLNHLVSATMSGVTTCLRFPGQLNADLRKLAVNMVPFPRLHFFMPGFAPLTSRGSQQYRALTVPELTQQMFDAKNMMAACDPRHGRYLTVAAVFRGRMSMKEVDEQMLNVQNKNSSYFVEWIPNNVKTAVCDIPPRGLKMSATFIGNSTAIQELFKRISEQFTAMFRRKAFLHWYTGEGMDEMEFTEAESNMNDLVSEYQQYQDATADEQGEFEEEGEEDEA

A word on the inhibition: it is the drop in the measured response relative to a control, in per cent. For the compound `COc1ccc(-c2nc3ccccc3c(=O)[nH]2)cc1OCC(=O)Nc1ccccc1C`, the inhibition in assay [1] is -5%.
On to `O=C(COc1ccc(-c2nc3ccccc3c(=O)[nH]2)cc1)Nc1cccc2ccccc12`, for which the inhibition in assay [1] was determined as 5%.
With `COc1ccc(-c2nc3ccccc3c(=O)[nH]2)cc1Oc1ccc(F)cc1`, the inhibition in assay [1] amounted to 46%.
With `Oc1nc(-c2cccnc2)nc2ccccc12`, the inhibition in assay [1] came to 36%.
Regarding `COc1ccc(-c2nc3ccccc3c(=O)[nH]2)cc1OCC(=O)Nc1ccc([N+](=O)[O-])cc1`, the inhibition in assay [1] worked out at 1%.
Still for that read-out and setting: the figure for `COc1cccc(NC(=O)COc2ccc(-c3nc4ccccc4c(=O)[nH]3)cc2OC)c1` is 16%.
`O=C(COc1ccc(-c2nc3ccccc3c(=O)[nH]2)cc1)Nc1ccc2ccccc2c1`: the inhibition in assay [1] is 0%.
On to `O=c1[nH]c(-c2ccc(Br)cc2)nc2ccccc12`, for which the inhibition in assay [1] came to 31%.
For `CS(=O)(=O)Oc1ccc(-c2nc3ccccc3c(=O)[nH]2)cc1`, in assay [1], the inhibition is 42%.
For `COc1ccc(-c2nc3ccccc3c(=O)[nH]2)cc1OCC(=O)Nc1ccccc1Cl`, in assay [1], the inhibition came to 41%.
Same read-out and setting: the figure for `COc1cc(-c2nc3ccccc3c(=O)[nH]2)ccc1OCc1ccc(F)cc1F` is 36%; for `COc1ccccc1NC(=O)COc1cc(-c2nc3ccccc3c(=O)[nH]2)ccc1OC` it is 21%.
Still for that read-out and setting: the same measure for `O=c1[nH]c(-c2ccc([N+](=O)[O-])cc2)nc2ccccc12`: 0%.
What is called EC50 is the concentration giving half of the maximal effect. Read a high EC50 as lower potency in that assay. The term IC50 denotes the concentration that inhibits the measured activity by half. Lower therefore signals greater potency. For the compound `COc1cc(-c2nc3ccccc3c(=O)[nH]2)ccc1OS(C)(=O)=O`, the inhibition was -5% in assay [2] and 78% in assay [1]. The EC50 in the assay on MDA-MB-468 was over 50 µM; in the assay on A549, 7 µM; in the assay on T47D, 8 µM; in the assay with Calu-1 it was 9 µM. In addition, the inhibition result on Tubulin (Sus scrofa) is “Active”. For the same compound, the IC50 against CDK2/Cyclin A2 was over 100 µM.
For `O=C(COc1ccc(-c2nc3ccccc3c(=O)[nH]2)cc1)NC1CCCCC1`, in assay [1], the inhibition was found to be 20%.
Same read-out and setting: the same measure for `O=c1[nH]c(-c2ccc(O)cc2)nc2ccccc12`: 30%; for `O=C(COc1ccc(-c2nc3ccccc3c(=O)[nH]2)cc1)Nc1ccccc1`: 45%; for `COc1ccc(-c2nc3ccccc3c(=O)[nH]2)cc1O`: 0%.
Same read-out and setting: the figure for `O=C(COc1ccc(-c2nc3ccccc3c(=O)[nH]2)cc1O)Nc1ccc(Cl)cc1` is 0%; for `O=c1[nH]c(-c2cccc(O)c2)nc2ccccc12` it is -6%; for `CCOc1ccc(NC(=O)COc2ccc(-c3nc4ccccc4c(=O)[nH]3)cc2OC)cc1` it is 0%.
With `O=C(COc1ccc(-c2nc3ccccc3c(=O)[nH]2)cc1)Nc1ccc([N+](=O)[O-])cc1`, the inhibition in assay [1] is 26%.
As for `COc1cc(-c2nc3ccccc3c(=O)[nH]2)ccc1Oc1ccc(Cl)cc1Cl`, the inhibition in assay [1] stood at 55%.
On to `COc1ccc(NC(=O)COc2ccc(-c3nc4ccccc4c(=O)[nH]3)cc2OC)cc1`, for which the inhibition in assay [1] stood at 41%.
For `COc1cc(-c2nc3ccccc3c(=O)[nH]2)ccc1OCC(=O)Nc1ccc(F)cc1`, the inhibition in assay [1] came to 7%.
`CCOc1ccc(NC(=O)COc2cc(-c3nc4ccccc4c(=O)[nH]3)ccc2OC)cc1`: the inhibition in assay [1] came out at 3%.
`COc1cc(-c2nc3ccccc3c(=O)[nH]2)ccc1O`: the inhibition in assay [1] is 39%.
As for `CCCCNC(=O)COc1ccc(-c2nc3ccccc3c(=O)[nH]2)cc1OC`, in assay [1], the inhibition turned out to be 48%.
`C#CCOc1ccc(-c2nc3ccccc3c(=O)[nH]2)cc1OC`: in assay [1], the inhibition is 38%.
Regarding `COc1cccc(NC(=O)COc2cc(-c3nc4ccccc4c(=O)[nH]3)ccc2OC)c1`, the inhibition in assay [1] stood at 5%.
Take `O=c1[nH]c(-c2ccc(OCc3ccc(F)cc3F)cc2)nc2ccccc12`: in assay [1], the inhibition is 30%.
Take `COc1ccc(NC(=O)COc2cc(-c3nc4ccccc4c(=O)[nH]3)ccc2OC)cc1`: in assay [1], the inhibition was found to be 14%.
Take `COc1ccc(-c2nc3ccccc3c(=O)[nH]2)cc1OCC(=O)Nc1ccccc1`: the inhibition in assay [1] was found to be 20%.
Turning to `O=c1[nH]c(-c2ccc(Oc3ccc(F)cc3)cc2)nc2ccccc12`, the inhibition in assay [1] was determined as 30%.
Turning to `Cc1ccc(NC(=O)COc2ccc(-c3nc4ccccc4c(=O)[nH]3)cc2)cc1`, in assay [1], the inhibition was determined as 5%.
Take `CC(=O)c1c(C)c2cnc(Nc3ccc(N4CCNCC4)cn3)nc2n(C2CCCC2)c1=O`: the inhibition was -4% in assay [2] and 95% in assay [1].
As for `COc1ccc(-c2nc3ccccc3c(=O)[nH]2)cc1OCc1ccc(F)cc1F`, the inhibition in assay [1] turned out to be 45%.
